Measurements published in BindingDB's records for doi:10.1016/j.bmc.2009.05.079 (Universidad De Valencia, 2009).

Target: D(2) dopamine receptor (Rattus norvegicus, UniProt P61169)
Assay: Displacement of [3H]raclopride from dopamine D2 receptor in Wistar rat striatal membrane by liquid scintillation counting
In short: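 Female Wistar rat striatal membranes were washed at 49,000g and resuspended in Tris-ions buffer, pH 7.4. [3H]-raclopride displacement was read by filtration, cold-buffer washes and scintillation counting. Ki was derived using KD 1,25 nM; 3–6 independent determinations in duplicate, mean SEM.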

Chain of D(2) dopamine receptor (P61169 whole entry): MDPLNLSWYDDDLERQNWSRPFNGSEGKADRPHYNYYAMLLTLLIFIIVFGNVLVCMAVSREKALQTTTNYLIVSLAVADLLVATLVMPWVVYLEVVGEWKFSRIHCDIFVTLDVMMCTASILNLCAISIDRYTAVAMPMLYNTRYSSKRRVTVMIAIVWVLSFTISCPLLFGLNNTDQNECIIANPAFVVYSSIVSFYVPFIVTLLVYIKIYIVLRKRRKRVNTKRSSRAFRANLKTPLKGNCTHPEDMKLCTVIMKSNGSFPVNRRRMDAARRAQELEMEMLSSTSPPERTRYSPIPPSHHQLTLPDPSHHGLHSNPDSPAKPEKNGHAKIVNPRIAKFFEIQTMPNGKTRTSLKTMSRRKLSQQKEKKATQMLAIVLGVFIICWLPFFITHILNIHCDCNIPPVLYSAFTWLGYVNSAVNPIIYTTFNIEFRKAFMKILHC

CCCCC1NCCc2cc(Cl)c(O)cc21 (stereo unspecified) [1-Butyl-6-chloro-7-hydroxy-1,2,3,4-tetrahydroisoquinoline]
Ki: 76 nM
